MrgX1 antag: antagonists of human MrgX1 receptor, primary screen, HEK293 cells, Fluo-4 calcium flux; BAM8-22 antagonism; hits give low values; B-score at 10 µM; actives 1.3% (n = 310,000);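 active = calcium-response B-score plate-corrected more than 3 library SD below zero, starting fluorescence within 5 deviations, no agonist response on first addition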;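 note: peak minus trough fluorescence over baseline after final BAM8-22 challenge near maximal dose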
Target sequence (Q96LB2 whole entry, looked up): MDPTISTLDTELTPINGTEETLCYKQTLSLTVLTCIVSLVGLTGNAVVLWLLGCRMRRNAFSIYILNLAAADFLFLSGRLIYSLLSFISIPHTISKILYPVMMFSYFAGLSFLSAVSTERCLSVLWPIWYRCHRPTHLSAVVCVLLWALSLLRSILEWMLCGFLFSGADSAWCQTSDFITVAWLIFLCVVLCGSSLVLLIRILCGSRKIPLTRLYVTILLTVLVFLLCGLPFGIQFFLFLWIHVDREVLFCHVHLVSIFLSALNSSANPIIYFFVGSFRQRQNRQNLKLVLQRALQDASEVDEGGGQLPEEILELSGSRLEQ
MrgX1 allo act: positive allosteric modulators of MrgX1, primary screen, HEK293 cells, Fluo-4 calcium flux; B-score at 10 µM; FDSS; hits give high values; actives 0.63% (n = 310,000);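 active = plate-corrected calcium response at least 3 library SD above typical, normal starting fluorescence, not activating the receptor alone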;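 note: compound read alongside a low EC10 to EC30 dose of BAM8-22 agonist; peak minus trough fluorescence over baseline measured at the second addition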
MrgX1 agonist: agonists of human MrgX1 receptor, primary screen, HEK293 cells, Fluo-4 calcium flux | Mas-related G-protein coupled receptor member X1 (Homo sapiens), Q96LB2 | Fluo-4 calcium fluorescence, agonist mode; hits give high values | B-score at 10 µM | actives 0.44% (n = 310,000) | AID 588627, 2011;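 active = calcium response B-score plate-corrected fluorescence ratio at least 3 library SD, with starting fluorescence B-score inside 5 SD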
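Material: HEK293 cells stably expressing human MrgX1 receptor | Quantity: 15,000 cells per well | Times: Cells plated overnight, dye loaded 0.5 h 37 °C, 0.5 h room temperature | Measured by: Kinetic Fluo-4 NW fluorescence of intracellular calcium | Control set: Positive and negative controls per plate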
RGS4 inh: RGS4 inhibitors, primary screen, cell-based, HEK293 M3R inducible RGS4, calcium flux; Regulator of G-protein signaling 4 (Homo sapiens), P49798; Fluo-4 calcium flux; hits give high values; triggered by carbachol at its EC20; B-score at 10 µM; actives 0.45% (n = 310,000);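 active = B-score, a plate-corrected calcium signal, over three deviations above library mean, with baseline fluorescence within five deviations of library mean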;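 note: RGS4 expression induced by doxycycline in cells with stable M3 receptor; B-score is computed from the integrated fluorescence ratio over baseline after carbachol; higher B-score means a larger calcium signal and so more RGS4 inhibition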
Target sequence (P49798 whole entry, looked up): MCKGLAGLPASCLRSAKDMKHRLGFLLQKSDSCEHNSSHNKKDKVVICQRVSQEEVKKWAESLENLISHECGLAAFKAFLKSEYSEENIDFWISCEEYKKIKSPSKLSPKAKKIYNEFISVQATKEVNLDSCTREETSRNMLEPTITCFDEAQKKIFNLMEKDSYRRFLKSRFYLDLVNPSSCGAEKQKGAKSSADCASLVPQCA
KCC2 mod: KCC2 cotransporter modulators, thallium flux, primary screen, cell-based, HEK293 KCC2, FluoZin-2 fluorescence, MLSMR; Solute carrier family 12 member 5 (Homo sapiens), Q9H2X9; KCC2 cells, thallium flux FluoZin-2 fluorescence; B-score of Tl+ flux slope (higher = more flux/activation; lower = inhibition) at 10 µM; actives 2.2% (n = 190,000); AID 1456, 2008;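 active = thallium flux slope and its plate-corrected score both differing from the plate sample mean at a set confidence after two filtering rounds, in either direction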;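 note: slope of fluorescence scaled to starting intensity during 10 to 20 s after thallium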
RGS4 pot: RGS4 potentiators or activators, primary screen, cell-based, HEK293 M3R inducible RGS4, calcium flux; AID 463111, 2010; carbachol calcium flux Fluo4; hits give low values; B-score at 10 µM; actives 0.92% (n = 310,000);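 active = B-score of the integrated calcium signal more than 4 SD below the library mean, with starting fluorescence not abnormally high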;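 note: negative B-score means reduced calcium response which marks RGS4 activation or potentiation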
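System: HEK293 FlpIn-TREx cells, stable M3R, doxycycline-inducible RGS4. Timing: overnight RGS4 induction, 30 min dye load 37 °C, 20 min compound RT. Also added: carbachol, ECmax concentration. Measured by: Fluo4 fluorescence kinetic imaging of calcium. Evaluation: integrated calcium ratio converted to B score.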
The depositor's hits bear a star. An excerpt weighted towards active compounds, which were near 4.7% of everything screened.

CNC[C@H](CC1CCCCC1)NC[C@H](Cc1ccccc1)NCCC12CC3CC(CC(C3)C1)C2 was read as MrgX1 antag -9.5*, MrgX1 allo act 7.7*, MrgX1 agonist inactive, RGS4 inh inactive and RGS4 pot -8.9*.
`O=C(CCl)c1cc2c3c(c1)CC(=O)N3CCC2` gave MrgX1 antag inactive, MrgX1 allo act inactive, MrgX1 agonist 27*, RGS4 inh 17* and RGS4 pot inactive.
Screening O=C(NCCC(=O)N1CCc2ccccc21)c1ccco1 returned MrgX1 antag inactive, MrgX1 allo act inactive, MrgX1 agonist inactive, RGS4 inh inactive and RGS4 pot inactive.
Screening Cc1cccc(C)c1C(OCCN(C)C)C1CCCCC1 (centres undefined) returned MrgX1 antag inactive, MrgX1 allo act inactive, MrgX1 agonist inactive, RGS4 inh inactive, KCC2 mod -0.4 and RGS4 pot -7.4*.
COc1c(O)c(=O)n2c3ccccc3c3ccnc1c32 was read as MrgX1 antag inactive, MrgX1 allo act 37*, MrgX1 agonist inactive, RGS4 inh inactive and RGS4 pot inactive.
For O=C1N/C(=C\c2ccc(N3CCOCC3)c(F)c2)C(=O)N1Cc1ccccc1 the results were MrgX1 antag -8.6*, MrgX1 allo act inactive, MrgX1 agonist inactive, RGS4 inh inactive, KCC2 mod -0.92 and RGS4 pot inactive.
O=C(Nc1ncccc1O)c1ccc(Oc2ccccc2)cc1 was read as MrgX1 antag inactive, MrgX1 allo act inactive, MrgX1 agonist inactive, RGS4 inh inactive and RGS4 pot inactive.
For CCCCC1(C(=O)OC)NC(c2ccc(O)cc2)C2C(=O)N(c3ccccc3)C(=O)C21 (centres undefined) the results were MrgX1 antag inactive, MrgX1 allo act inactive, MrgX1 agonist inactive, RGS4 inh inactive and RGS4 pot inactive.
`Cc1ccc(OCC(=O)NNC(=S)NC(=O)c2ccc(Br)o2)c(C)c1` gave MrgX1 antag inactive, MrgX1 allo act 10*, MrgX1 agonist inactive, RGS4 inh inactive and RGS4 pot -11*.
`Cc1cccc(OC(=O)n2c(=S)oc3cc(Cl)ccc32)c1` gave MrgX1 antag inactive, MrgX1 allo act inactive, MrgX1 agonist inactive and KCC2 mod 4.7*.
`O=C(CN1C(=O)/C(=C/c2c(F)cccc2Cl)Oc2ccccc21)NCc1ccco1` gave MrgX1 antag -6.6*, MrgX1 allo act inactive, MrgX1 agonist inactive, RGS4 inh inactive, KCC2 mod 0.91 and RGS4 pot inactive.
For NC(=S)NN=C1C2CC3CC(C2)CC1C3 the results were MrgX1 antag inactive, MrgX1 allo act 8.6*, MrgX1 agonist inactive, RGS4 inh inactive, KCC2 mod 0.0027 and RGS4 pot inactive.
`O=[N+]([O-])c1ccc(S(=O)(=O)c2cccc(C(F)(F)F)c2)nc1` gave MrgX1 antag inactive, MrgX1 allo act inactive, MrgX1 agonist inactive, RGS4 inh inactive and RGS4 pot inactive.
Screening Cc1cc(C)nc(SCC(=O)OCC(=O)Nc2ccccc2)n1 returned MrgX1 antag inactive, MrgX1 allo act inactive, MrgX1 agonist inactive, RGS4 inh inactive and RGS4 pot inactive.
For O=C1/C(=C/C=C/c2ccco2)SC(=S)N1c1ccc(O)cc1 the results were MrgX1 antag inactive, MrgX1 allo act 16*, MrgX1 agonist inactive, RGS4 inh inactive, KCC2 mod -1.5 and RGS4 pot inactive.
COc1ccc(CN(C(=O)CSc2nnc(-c3c[nH]c4ccccc34)o2)c2ccc(F)cc2)cc1OC was read as MrgX1 antag inactive, MrgX1 allo act inactive, MrgX1 agonist inactive, RGS4 inh inactive, KCC2 mod 1 and RGS4 pot -8.4*.
`Cc1ccc(C#CC[N+]2(CC#Cc3ccc(C)cc3)CCCCC2)cc1` gave MrgX1 antag inactive, MrgX1 allo act inactive, MrgX1 agonist inactive, RGS4 inh inactive, KCC2 mod -0.48 and RGS4 pot -7.1*.
Screening CCOC(=O)C1CCN(c2cc3c(cc2NC(=O)c2ccccc2OCC)n(C)c(=O)n3C)CC1 returned MrgX1 antag inactive, MrgX1 allo act inactive, MrgX1 agonist inactive, RGS4 inh inactive and RGS4 pot -7.8*.
Screening O=C(Nc1nc(-c2cc(F)ccc2F)cs1)C1=COCCO1 returned MrgX1 antag -5.1*, MrgX1 allo act inactive, MrgX1 agonist inactive, RGS4 inh inactive and RGS4 pot inactive.
For Nc1ccccc1Sc1ccc(C(=O)c2ccccc2C(=O)O)cc1[N+](=O)[O-] the results were MrgX1 antag inactive, MrgX1 allo act inactive, MrgX1 agonist inactive, RGS4 inh inactive and RGS4 pot inactive.
Screening CC(=O)NC(=S)Nc1cccc([N+](=O)[O-])c1 returned MrgX1 antag inactive, MrgX1 allo act inactive, MrgX1 agonist inactive, RGS4 inh inactive, KCC2 mod -0.25 and RGS4 pot inactive.
`CC1CN(C(=O)c2ccc(NS(=O)(=O)c3ccc(C(C)(C)C)cc3)cc2)CC(C)O1` (centres undefined) gave RGS4 inh inactive and RGS4 pot inactive.
Cc1ccc(-c2nc(S(=O)(=O)c3ccccc3)c(SCC(=O)NCC3CCCO3)o2)cc1 (centres undefined) was read as MrgX1 antag inactive, MrgX1 allo act inactive, MrgX1 agonist inactive, RGS4 inh inactive and RGS4 pot inactive.
Screening CCN(CCCNC(=O)CN1C(=O)COc2ccc(S(=O)(=O)N3CCC(C)CC3)cc21)Cc1ccccc1 returned MrgX1 antag inactive, MrgX1 allo act inactive, MrgX1 agonist inactive, RGS4 inh inactive and RGS4 pot inactive.
For COc1cc(C2Oc3cc(C4Oc5cc(O)cc(O)c5C(=O)C4O)ccc3OC2CO)ccc1O (centres undefined) the results were MrgX1 antag inactive, MrgX1 allo act 8.8*, MrgX1 agonist inactive, RGS4 inh inactive, KCC2 mod -0.053 and RGS4 pot inactive.

Screening results: PubChem BioAssay, several laboratories
